This note sets out measurements from ChEMBL document CHEMBL4270526, “A novel NAE/UAE dual inhibitor LP0040 blocks neddylation and ubiquitination leading to growth inhibition and apoptosis of cancer cells” (Eur J Med Chem, 2018).

Active and inactive are the calls of the source. The calls are words filed in the database; no cut-off is given here.

In one series the test system is BXPC-3. Put plainly: Antiproliferative activity against human BxPC3 cells after 48 hrs by CCK8 assay. The class given is functional, cell-based. As to conditions: BXPC-3, 48 h. Summed up:
(§1)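 Cells seeded at 6 × 10^3 cells/well and left 12 h at 37 °C, 5% CO2. Medium then replaced with serial compound dilutions, bortezomib as positive control. After 48 h, CCK-8 added for 4 h and absorbance read at 450 nm. Three repeats; IC50 from normalized nonlinear regression of inhibition curves.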

A further series deals with SK-OV-3. Put plainly: Antiproliferative activity against human SKOV3 cells after 48 hrs by CCK8 assay. The class given is functional, cell-based. The settings on record: SK-OV-3, 48 h. Summed up:
as §1

Another series deals with HCT-116. Put plainly: Antiproliferative activity against human HCT116 cells after 48 hrs by CCK8 assay. The settings on record: HCT-116, 48 h. It is filed as functional, cell-based. Summed up: as §1
The next series relates to A549. Put plainly: Antiproliferative activity against human A549 cells after 48 hrs by CCK8 assay. It is filed as functional, cell-based. As to conditions: A549, 48 h. Put shortly: as §1
The next series has as its system K562. Put plainly: Antiproliferative activity against human K562 cells after 48 hrs by CCK8 assay. The class given is functional, cell-based. As to conditions: K562, 48 h. Summed up:
as §1

Another series relates to AGS. The experiment in a line: Antiproliferative activity against human AGS cells after 48 hrs by CCK8 assay. The class given is functional, cell-based. Summed up:
as §1

A short description of series [1]: Hemolytic activity against rabbit erythrocytes assessed as hemolysis at 100 uM measured after 1 hr. It is filed as ADME, cell-based, Oryctolagus cuniculus, Erythrocyte. As to conditions: read-out: Activity. Put shortly:
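Rabbit erythrocytes pelleted at 3000 rpm for 10 min, washed twice and resuspended in PBS. Mixed 1:1 with 200 μM compound solution in PBS, 1 h at 37 °C. PBS served as 0% and 1% Triton X-100 as 100% hemolysis. After centrifugation, supernatant hemoglobin read at 540 nm; % hemolysis calculated relative to the Triton and PBS controls.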

The target in series [2] is T1, NEDD8 activating enzyme (Homo sapiens) (UniProt Q8TBC4+Q13564). The experiment in a line: Inhibition of NAE-mediated CRL neddylation in human AGS cells assessed as increase in CDT1 level after 24 hrs by Western blot analysis. It is filed as cell-based. Put shortly: (§2)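 AGS cells given 2, 4, 6, 8 or 10 μM compound or 0.1% DMSO for 24 h, washed in ice-cold PBS and lysed in RIPA on ice. Equal protein loads run by SDS-PAGE: non-reducing for NEDD8/SUMO/Ub conjugates, reducing for p27, NRF2, CDT1 and cleaved caspase-3. Blotted to PVDF with primary antibody overnight at 4 °C and HRP secondary, ECL detection, densitometry. Three repeats.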

Series [3] deals with T1, NEDD8 activating enzyme (Homo sapiens). The experiment in a line: Inhibition of NAE in human AGS cells assessed as reduction in Cullins-NEDD8 conjugation level at 10 to 90 uM after 24 hrs by Western blot analysis. The class given is cell-based.
Series [4] has the same target. Put plainly: Inhibition of NAE-mediated CRL neddylation in human AGS cells assessed as increase in NRF2 level after 24 hrs by Western blot analysis. It is filed as cell-based. Summed up: as §2
Series [5] has the same target. The experiment in a line: Inhibition of NAE in human AGS cells assessed as reduction in Uba3-NEDD8 conjugation level at 10 to 90 uM after 24 hrs by Western blot analysis. It is filed as cell-based.
Series [6] has the same target. The experiment in a line: Inhibition of NAE in human AGS cells assessed as reduction in Ubc12-NEDD8 conjugation level at 10 to 90 uM after 24 hrs by Western blot analysis. The class given is cell-based.
The target is the same in series [7]. The experiment in a line: Inhibition of NAE-mediated CRL neddylation in human AGS cells assessed as increase in p27 level after 24 hrs by Western blot analysis. It is filed as cell-based. Summed up: as §2
Series [8] is described as follows: Antiproliferative activity against HUVEC after 48 hrs by CCK8 assay. The class given is cell-based. As to conditions: human, read-out: LC50.
A short description of series [9]: Antiproliferative activity against HEK293T cells after 48 hrs by CCK8 assay. It is filed as cell-based, HEK-293T. The settings on record: human, read-out: LC50.
Series [10] is described as follows: Antiproliferative activity against human LO2 cells after 48 hrs by CCK8 assay. The settings on record: read-out: LC50. It is filed as cell-based, L02.

For the compound `O=c1cc(C#CC2CCCCC2)c2ccc(N3CCC(NCCc4ccccc4)CC3)cc2o1`, the IC50 in the series on BXPC-3 is 4.08 µM; with SK-OV-3, 4.17 µM; in the series on HCT-116, 2.81 µM; in the series on A549, 2.99 µM; in the series with K562 it was 1.17 µM; in the series on AGS it was 1.13 µM.
On to `O=c1cc(C#Cc2cccnc2)c2ccc(N3CCC(NCCc4ccccc4)CC3)cc2o1`, for which the IC50 with BXPC-3 stood at 4.33 µM; in the series on SK-OV-3, 7.7 µM; with HCT-116, 2.69 µM; in the series on A549, 3.35 µM; with K562 it was 3.3 µM; with AGS, 1.66 µM. In addition, in series [1], the hemolysis at 1 h, 100 µM is less than 10%.
For `O=c1cc(-c2c[nH]nn2)c2ccc(N3CCC(NCCc4ccccc4)CC3)cc2o1`, the IC50 in the series on BXPC-3, in the series with SK-OV-3, in the series on HCT-116, in the series with A549, in the series with K562 and in the series on AGS was more than 30 µM throughout.
Regarding `Cc1cc(-c2cc(=O)oc3cc(N4CCC(NCCc5ccccc5)CC4)ccc23)ccc1C(F)(F)F`, the IC50 was 7.67 µM with BXPC-3; 5.94 µM with SK-OV-3; 6 µM in the series with HCT-116; 3.09 µM in the series with A549; 3.29 µM with K562; 1.39 µM in the series with AGS.
For `Clc1ccc(CCNC2CCN(Cc3ccccc3)CC2)c(Cl)c1`, the IC50 with BXPC-3 was determined as 12.4 µM; in the series with SK-OV-3, 9.26 µM; with HCT-116, 10.6 µM; in the series on A549 it was 5.55 µM; in the series on K562, 5.51 µM; in the series on AGS, 9.92 µM.
On to `O=c1cc(-c2cnc(O)nc2O)c2ccc(N3CCC(NCCc4ccccc4)CC3)cc2o1`, for which the inhibition entry in series [2], in [3], in series [4], in series [5], in [6] and in series [7] was “inactive” each time. The IC50 with BXPC-3, in the series with SK-OV-3, in the series on HCT-116, in the series with A549, with K562 and with AGS was more than 30 µM throughout.
`Cc1ccc(-c2cc(=O)oc3cc(N4CCC(NCCc5ccccc5)CC4)ccc23)cc1C`: the IC50 with BXPC-3 came out at 8.44 µM; with SK-OV-3, 6.42 µM; with HCT-116 it was 5.82 µM; in the series with A549, 3.77 µM; in the series with K562, 3.26 µM; in the series on AGS, 1.89 µM.
`O=c1cc(C#CC2(O)CCCCC2)c2ccc(N3CCC(NCCc4ccccc4)CC3)cc2o1`: the IC50 with BXPC-3 came out at 2.01 µM; with SK-OV-3, 4.35 µM; in the series with HCT-116, 2.79 µM; in the series with A549 it was 2.48 µM; with K562 it was 2.63 µM; with AGS, 1.71 µM.
Turning to `NS(=O)(=O)OC[C@@H]1C[C@@H](n2ccc3c(N[C@@H]4CCc5ccccc54)ncnc32)C[C@@H]1O`, the values for the CC50 at 48 h in series [8], in series [9] and in series [10] were 4.79 µM, 6.17 µM and 9.01 µM, respectively. In addition, in series [1], the hemolysis at 1 h, 100 µM was 5.8%.
`O=c1cc(C#Cc2cccc(Cl)c2)c2ccc(N3CCC(NCCc4ccccc4)CC3)cc2o1`: the IC50 was found to be 1.33 µM with BXPC-3; 7.5 µM in the series on SK-OV-3; 4.27 µM in the series with HCT-116; 3.1 µM with A549; 1.32 µM in the series with K562; 1.42 µM with AGS. Moreover, the hemolysis at 1 h, 100 µM in [1] was less than 10%.
For `O=c1cc(-c2ccc(Oc3ccccc3)cc2)c2ccc(N3CCC(NCCc4ccccc4)CC3)cc2o1`, the IC50 with BXPC-3 was found to be 2.82 µM; with SK-OV-3 it was 3.22 µM; with HCT-116 it was 6.11 µM; in the series on A549 it was 3.83 µM; in the series on K562, 1.53 µM; in the series with AGS, 1.26 µM.
As for `CC(C)C[C@H](NC(=O)[C@H](Cc1ccccc1)NC(=O)c1cnccn1)B(O)O` [BORTEZOMIB], the results for the CC50 at 48 h in series [8], in series [9] and in series [10] were 0.018 µM, 0.016 µM and 0.398 µM, respectively.
